Activity calls are given as the source filed them. No cut-off for these calls is given here.
Legend:
[1] = target: Adenosine A2A receptor (Homo sapiens) (UniProt P29274); assay: Displacement of [3H]ZM241385 from human A2aR/D2R (long isoform) heteromer expressed in mouse Ltk cells by scintillation counting; type: cell-based
Summary of the method: (§1)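 Mouse Ltk fibroblasts were transiently transfected with human A2AR, human D2R (long isoform) or both, and membranes were prepared 48 h later. Membranes were incubated 2 h at 25 °C in 50 mM Tris-HCl pH 7.4 with 10 mM MgCl2 and 2 U/mL ADA, plus 2.1 nM [3H]ZM241385 or 1.9 nM [3H]YM09151-2 and 1 μM test compound. Bound ligand was counted after filtration and expressed as % of specific binding without displacer; three independent experiments.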

[2] = test system: Dopamine D2 receptor (Homo sapiens); assay: Displacement of [3H]YM09151-2 from human A2aR/D2R (long isoform) heteromer expressed in mouse Ltk cells by scintillation counting
[3] = target: Adenosine A2A receptor (Homo sapiens) (UniProt P29274); assay: Displacement of [3H]ZM241385 from human A2aR/D2R (long isoform) coexpressed in mouse Ltk cells by scintillation counting; type: cell-based; summary of the method: as §1
[4] = Displacement of [3H]ZM241385 from A2aR dimer in lamb striatum membrane assessed as high affinity macroscopic equilibrium dissociation constant by scintillation counting; type: cell membranes, Ovis aries
Summary of the method: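 Lamb striatal membranes (0.3-0.5 mg protein/mL) were incubated 2 h at 25 °C in 50 mM Tris-HCl pH 7.4 with 10 mM MgCl2 and 2 U/mL ADA. Radioligand was 2.1 nM [3H]ZM241385 (A2AR) or 0.9 nM [3H]YM09151-2 (D2R), against 11 competitor concentrations from 0.1 nM to 50 μM in triplicate. Nonspecific binding used 50 μM unlabeled radioligand. After GF/C filtration, counts were fitted to a two-state dimer model for KDB1 and KDB2; three experiments.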

Chain of Adenosine A2A receptor (Homo sapiens) (P29274 whole entry, canonical isoform): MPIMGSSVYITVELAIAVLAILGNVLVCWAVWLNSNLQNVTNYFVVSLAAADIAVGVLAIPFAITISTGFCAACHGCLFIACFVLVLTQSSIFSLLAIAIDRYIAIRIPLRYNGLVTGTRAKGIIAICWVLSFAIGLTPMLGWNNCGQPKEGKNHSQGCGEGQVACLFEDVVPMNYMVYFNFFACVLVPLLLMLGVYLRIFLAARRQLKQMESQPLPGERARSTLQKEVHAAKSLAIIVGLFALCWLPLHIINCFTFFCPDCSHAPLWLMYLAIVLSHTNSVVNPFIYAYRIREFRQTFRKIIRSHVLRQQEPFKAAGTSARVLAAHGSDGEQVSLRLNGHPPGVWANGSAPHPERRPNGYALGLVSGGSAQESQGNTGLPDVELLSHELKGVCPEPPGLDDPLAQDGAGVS

Row | Structure (SMILES) | Activity [1] | Activity [2] | Activity [3] | Ki [4]
1 | CCCn1c(=O)c2[nH]c(-c3ccc(OCC(=O)NCCCCC(N)C(=O)NCCCCC(NC(C)=O)C(=O)NCCOCCOCCNC(=O)CCC(=O)NCCOCCOCCNC(=O)CCC(=O)NCCOCCOCCNC(=O)CCC(=O)NCCOCCOCCNC(=O)CCC(=O)NCCOCCOCCNC(=O)CCC(=O)NCCOCCOCCNC(=O)CCC(=O)NCCOCCOCCNC(=O)CCC(=O)NC(CCCCNC(C)=O)C(N)=O)cc3)nc2n(CCC)c1=O (configuration not stated) | 17% | – | – | –
2 | CCCN(CCc1ccc(NC(=O)CCC(N)C(=O)NCCCCC(NC(=O)CCC(=O)NCCOCCOCCNC(=O)CCC(=O)NCCOCCOCCNC(=O)CCC(=O)NCCOCCOCCNC(=O)CCC(=O)NCCOCCOCCNC(=O)CCC(=O)NCCOCCOCCNC(=O)CCC(=O)NCCOCCOCCNC(=O)CCC(=O)NCCOCCOCCNC(=O)C(CCCCNC(C)=O)NC(C)=O)C(N)=O)cc1)C1CCc2c(O)cccc2C1 (configuration not stated) | – | Active | – | –
3 | CCCN(CCc1ccc(NC(=O)CCC(N)C(=O)NCCCCC(NC(=O)CCC(=O)NCCOCCOCCNC(=O)CCC(=O)NCCOCCOCCNC(=O)CCC(=O)NCCOCCOCCNC(=O)CCC(=O)NCCOCCOCCNC(=O)CCC(=O)NCCOCCOCCNC(=O)C(CCCCNC(=O)C(N)CCCCNC(=O)COc2ccc(-c3nc4c([nH]3)c(=O)n(CCC)c(=O)n4CCC)cc2)NC(C)=O)C(N)=O)cc1)C1CCc2c(O)cccc2C1 (configuration not stated) | Active | Active | Active | –
4 | CCCn1c(=O)c2[nH]c(-c3ccc(OCC(=O)NCCCCC(N)C(=O)NCCCCC(NC(C)=O)C(=O)NCCOCCOCCNC(=O)CCC(=O)NCCOCCOCCNC(=O)CCC(=O)NC(CCCCNC(C)=O)C(N)=O)cc3)nc2n(CCC)c1=O (configuration not stated) | – | – | – | 0.268 µM
5 | CCCN(CCc1ccc(NC(=O)CCC(N)C(=O)NCCCCC(NC(=O)CCC(=O)NCCOCCOCCNC(=O)CCC(=O)NCCOCCOCCNC(=O)CCC(=O)NCCOCCOCCNC(=O)CCC(=O)NCCOCCOCCNC(=O)C(CCCCNC(C)=O)NC(C)=O)C(N)=O)cc1)C1CCc2c(O)cccc2C1 (configuration not stated) | – | Active | – | –
6 | CCCN(CCc1ccc(NC(=O)CCC(N)C(=O)NCCCCC(NC(=O)CCC(=O)NCCOCCOCCNC(=O)CCC(=O)NCCOCCOCCNC(=O)CCC(=O)NCCOCCOCCNC(=O)CCC(=O)NCCOCCOCCNC(=O)CCC(=O)NCCOCCOCCNC(=O)C(CCCCNC(C)=O)NC(C)=O)C(N)=O)cc1)C1CCc2c(O)cccc2C1 (configuration not stated) | – | Active | – | –
7 | CCCN(CCc1ccc(NC(=O)CCC(N)C(=O)NCCCCC(NC(=O)CCC(=O)NCCOCCOCCNC(=O)CCC(=O)NCCOCCOCCNC(=O)CCC(=O)NCCOCCOCCNC(=O)CCC(=O)NCCOCCOCCNC(=O)C(CCCCNC(=O)C(N)CCCCNC(=O)COc2ccc(-c3nc4c([nH]3)c(=O)n(CCC)c(=O)n4CCC)cc2)NC(C)=O)C(N)=O)cc1)C1CCc2c(O)cccc2C1 (configuration not stated) | Active | Active | Active | –
8 | CCCN(CCc1ccc(NC(=O)CCC(N)C(=O)NCCCCC(NC(=O)CCC(=O)NCCOCCOCCNC(=O)CCC(=O)NCCOCCOCCNC(=O)CCC(=O)NCCOCCOCCNC(=O)CCC(=O)NCCOCCOCCNC(=O)CCC(=O)NCCOCCOCCNC(=O)CCC(=O)NCCOCCOCCNC(=O)C(CCCCNC(=O)C(N)CCCCNC(=O)COc2ccc(-c3nc4c([nH]3)c(=O)n(CCC)c(=O)n4CCC)cc2)NC(C)=O)C(N)=O)cc1)C1CCc2c(O)cccc2C1 (configuration not stated) | Active | Active | Active | –
9 | CCCn1c(=O)c2[nH]c(-c3ccc(OCC(=O)NCCCCC(N)C(=O)NCCCCC(NC(C)=O)C(=O)NC(CCCCNC(C)=O)C(N)=O)cc3)nc2n(CCC)c1=O (configuration not stated) | 58% | – | – | 0.16 µM
10 | CCCN(CCc1ccc(NC(=O)CCC(N)C(=O)NCCCCC(NC(=O)CCC(=O)NCCOCCOCCNC(=O)CCC(=O)NCCOCCOCCNC(=O)CCC(=O)NCCOCCOCCNC(=O)CCC(=O)NCCOCCOCCNC(=O)CCC(=O)NCCOCCOCCNC(=O)CCC(=O)NCCOCCOCCNC(=O)C(CCCCNC(C)=O)NC(C)=O)C(N)=O)cc1)C1CCc2c(O)cccc2C1 (configuration not stated) | – | Active | – | –

Reference: ChEMBL document CHEMBL1153525, “Adenosine A2A receptor-antagonist/dopamine D2 receptor-agonist bivalent ligands as pharmacological tools to detect A2A-D2 receptor heteromers” (J Med Chem, 2009)
